RGS4 act: RGS4 potentiators or activators, primary screen, cell-based, HEK293 M3R inducible RGS4, calcium flux; carbachol calcium flux Fluo4; active compounds read low; B-score at 10 µM; hit rate 0.92% among 310,000; AID 463111, 2010;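 active = B-score of the integrated calcium signal more than 4 SD below the library mean, with starting fluorescence not abnormally high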;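 note: negative B-score means reduced calcium response which marks RGS4 activation or potentiation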
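Material: M3R-expressing HEK293 line, RGS4 induced by doxycycline | Schedule: Overnight RGS4 induction, 30 min dye load 37 °C, 20 min compound RT | Measured by: Fluo4 fluorescence kinetic imaging of calcium | Read-out: Integrated calcium ratio converted to B score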
RGS4 inh: RGS4 inhibitors, primary screen, cell-based, HEK293 M3R inducible RGS4, calcium flux; Fluo-4 calcium flux; active compounds read high; triggered by carbachol at its EC20; B-score at 10 µM; hit rate 0.45% among 310,000; AID 463165, 2010;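 active = B-score, a plate-corrected calcium signal, over three deviations above library mean, with baseline fluorescence within five deviations of library mean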;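 note: RGS4 expression induced by doxycycline in cells with stable M3 receptor; B-score is computed from the integrated fluorescence ratio over baseline after carbachol; higher B-score means a larger calcium signal and so more RGS4 inhibition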
MrgX1 ag: agonists of human MrgX1 receptor, primary screen, HEK293 cells, Fluo-4 calcium flux | Fluo-4 calcium fluorescence, agonist mode; active compounds read high | hit rate 0.44% among 310,000 | B-score at 10 µM | Mas-related G-protein coupled receptor member X1 (Homo sapiens), Q96LB2;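 active = calcium response B-score plate-corrected fluorescence ratio at least 3 library SD, with starting fluorescence B-score inside 5 SD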
Target sequence (Q96LB2 whole entry, looked up): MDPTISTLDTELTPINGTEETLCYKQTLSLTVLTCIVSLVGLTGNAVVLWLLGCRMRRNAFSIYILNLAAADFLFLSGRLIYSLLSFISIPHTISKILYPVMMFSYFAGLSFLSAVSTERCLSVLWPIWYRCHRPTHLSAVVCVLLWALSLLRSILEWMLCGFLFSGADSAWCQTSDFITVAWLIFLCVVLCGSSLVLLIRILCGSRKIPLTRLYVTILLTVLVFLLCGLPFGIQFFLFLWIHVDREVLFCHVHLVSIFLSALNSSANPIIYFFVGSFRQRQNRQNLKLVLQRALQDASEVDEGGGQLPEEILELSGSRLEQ
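Material: MrgX1-expressing HEK293 cells / Dosing: compound as first of three additions / Incubation: overnight seeding, then 1 h dark dye loading / Signal: Fluo-4 NW calcium fluorescence / Evaluation: B-scored fluorescence response ratio / Benchmarks: positive and negative control wells on each plate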
MrgX1 allo act: positive allosteric modulators of MrgX1, primary screen, HEK293 cells, Fluo-4 calcium flux; Mas-related G-protein coupled receptor member X1 (Homo sapiens), Q96LB2; FDSS; active compounds read high; AID 588675, 2011; hit rate 0.63% among 310,000; B-score at 10 µM;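 active = plate-corrected calcium response at least 3 library SD above typical, normal starting fluorescence, not activating the receptor alone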;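 note: compound read alongside a low EC10 to EC30 dose of BAM8-22 agonist; peak minus trough fluorescence over baseline measured at the second addition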
MrgX1 antag: antagonists of human MrgX1 receptor, primary screen, HEK293 cells, Fluo-4 calcium flux | BAM8-22 antagonism; active compounds read low | B-score at 10 µM | hit rate 1.3% among 310,000;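 active = calcium-response B-score plate-corrected more than 3 library SD below zero, starting fluorescence within 5 deviations, no agonist response on first addition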;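 note: peak minus trough fluorescence over baseline after final BAM8-22 challenge near maximal dose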
RGS4 inh valid: enhanced carbachol calcium response, M3R/RGS4 cells, RGS4 inhibitor project, cell-based, validation screen, HEK293 M3R/RGS4, calcium flux. shares compounds with RGS4 inh. AID 492999, 2010. carbachol calcium Fluo-4 fluorescence; carbachol added at its EC20; 0 = buffer wells, 100 = carbachol control. hit rate 65% among 1,700. calcium response, % at 10 µM;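 active = duplicate-averaged calcium response above the buffer-only control mean plus 5 SD of those controls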;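 note: integrated fluorescence ratio F max minus min over baseline F0; higher response in RGS4-induced cells means RGS4 inhibition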
M3R Ca ctr: carbachol calcium response in non-induced M3R cells, confirmation, counter-screen for RGS4 inhibitor project, cell-based, HEK293 M3R; AID 493000, 2010; shares compounds with RGS4 inh; activity (percent), % at 10 µM; carbachol calcium Fluo-4; submaximal (EC20) carbachol stimulus; buffer wells 0%, carbachol control wells 100%; hit rate 20% among 1,900; call rule not given here;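 note: RGS4 induction absent so cells express M3R without RGS4; higher means more calcium signal and flags a non-specific hit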
M3R basal Ca ctr: signal in non-induced cells without carbachol, RGS4 inhibitor counter-screen. AID 493001. hit rate 22% among 1,900. shares compounds with RGS4 inh. HEK293 M3R/RGS4 non-induced, Fluo-4 calcium, no carbachol; normalised: buffer wells 0%, carbachol wells 100%. calcium response (agonist-mode artifact), % at 10 µM;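 active = duplicate-averaged calcium rise in uninduced cells above buffer wells' mean plus 5 SD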
* = called active by the depositor; i = inactive; / = not tested or not shown. The list is not random: actives were taken first. Their share in the collection is about 3.5%.

SMILES | RGS4 act | RGS4 inh | MrgX1 ag | MrgX1 allo act | MrgX1 antag | RGS4 inh valid | M3R Ca ctr | M3R basal Ca ctr
COC(=O)c1ccc(NC(=O)CNS(=O)(=O)c2cccs2)cc1 | i | i | i | i | i | / | / | /
COc1ccc(-c2nc(N3CCCC3)[nH]c(=O)c2C#N)cc1 | i | i | i | i | i | / | / | /
O=C(COC(=O)/C=C/c1cccs1)Nc1nc(-c2ccccc2)cs1 | i | 14.8* | i | i | i | 50.5%* | 53.0%* | i
COc1ccc(NC(=O)/C(C#N)=C/c2ccc(Sc3nncn3C)c([N+](=O)[O-])c2)cc1 | i | 6.85* | i | i | i | 18.5%* | i | i
COC(=O)c1cc(NC(=O)c2ccc([N+](=O)[O-])cc2)c(=O)oc1C | i | i | i | i | i | / | / | /
COc1cccc(CNc2nc(-c3cccnc3)nc3ccccc23)c1 | i | i | i | i | i | / | / | /
Cc1cccc(N(Cc2cc3ccc(C)cc3[nH]c2=O)C(=O)c2ccco2)c1 | i | i | i | i | i | / | i | i
C=CCC(NCc1ccccc1)c1ccc(C)o1 (centres undefined) | i | i | i | i | i | / | / | /
O=C(COC(=O)c1sc2ccccc2c1Cl)NCC1CCCCC1 | i | i | i | i | i | / | / | /
COc1ccc(-c2csc(NC(=O)c3ccco3)n2)cc1 | i | i | i | i | i | i | i | i
COc1ccc(S(=O)(=O)N2CCCC2CNC(=O)C(=O)NC2CCCCCC2)cc1 (centres undefined) | i | i | i | i | i | / | / | /
Cn1c(=O)c2nc(NCc3ccccc3)cnc2n(C)c1=O | i | i | i | i | i | / | / | /
CCOC(=O)C1=C(C)N=c2s/c(=C\c3ccncc3)c(=O)n2C1c1ccc2c(c1)OCO2 (centres undefined) | i | 4.7* | i | i | i | 16.0%* | 43.5%* | 16.0%*
O=C(O)c1cccc(CN2C(=O)S/C(=C/c3cccc([N+](=O)[O-])c3)C2=O)c1 | i | 26.4* | i | i | i | 62.5%* | 73.0%* | i
Cc1ccc(NC(=O)C(NC2CCCc3ccccc32)c2ccccc2)cc1Cl (centres undefined) | i | i | i | i | i | / | / | /
NC(=O)CC(NC(=O)Cc1ccc(Cl)cc1)c1ccc(NC2CCCCCCC2)c([N+](=O)[O-])c1 (centres undefined) | i | 4.68* | i | i | i | 11.0%* | i | i
Cc1ccc2nc(/C=C/c3cccc(F)c3)ccc2c1 | i | i | i | i | i | / | / | /
O=[N+]([O-])c1ccc(Nc2ccccc2)c2nonc12 | i | i | i | i | i | / | / | /
O=[N+]([O-])c1cc(Cl)c2cccnc2c1O | i | i | i | i | i | / | i | 134.5%*
Cc1ccc(N(Cc2cc3ccc(C)cc3[nH]c2=O)C(=O)c2ccco2)cc1 | i | i | i | i | i | i | i | i
CCc1cc(-c2n[nH]c(C)c2-c2nc(C)cs2)c(O)cc1OC | i | 5.32* | i | i | i | 9.5%* | i | i
COc1ccc(CN2C(=O)/C(=C/c3ccncc3)SC2=S)cc1 | i | 10.9* | i | i | i | 25.0%* | i | 22.0%*
CCn1c(C(=O)OC)cc2c1ccn2-c1ccc(F)cc1 | i | i | i | i | i | / | i | i
